Measurements reported in ChEMBL document CHEMBL1124344, “5-Piperazinylalkyl-2(3H)-oxazolones with neuroleptic activity” (J Med Chem, 1989).

Legend:
Mus musculus [1] = test: Antagonistic activity against amphetamine-induced Hypermobility in mice, by administering perorally at a dose of 70 mg/kg; assay type: functional; conditions: route oral
In short: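 Male mice in groups of five, fasted overnight, given oral drug in arabic gum suspension (10 mL/kg) 1 or 5 h ahead. Amphetamine 4 mg/kg ip given 30 min after drug. Ten minutes later locomotion is recorded for 15 min in a photocell actophotometer. ED50 is 50% reduction versus control hypermotility, by probit analysis. Parenthetical entries give the maximal dose and percent activity.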

Rattus norvegicus [2] = test: Activity to evoke catalepsy in rats, by administering perorally at a dose of 70 mg/kg; assay type: functional; conditions: route oral
In short: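 Rats fasted overnight and given oral doses in arabic gum suspension (10 mL/kg), 1 h before screening or 1 and 5 h before profile testing. Forelegs placed on a horizontal bar 7 cm high, three times at 5-min intervals. Immobility of at least 15 s counts as catalepsy. ED50 is the dose giving catalepsy in 50% of rats, by probit analysis. Parenthetical entries give the maximal dose and percent activity.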

Rattus norvegicus [3] = test: Antagonistic activity against apomorphine-induced stereotypy in rats, by administering perorally at a dose of 70 mg/kg; assay type: functional; conditions: route oral
In short: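 Male rats fasted overnight and given oral doses in arabic gum suspension (10 mL/kg) 1 h, or 1 and 5 h, before challenge. Apomorphine 3 mg/kg iv, with stereotypy observed 20 min later. ED50 is the dose inhibiting stereotypy in 50% of rats, per Janssen's method. Parenthetical entries give the maximal dose and percent activity.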

Mus musculus [4] = test: Inhibition of spontaneous motor activity in mice, by administering perorally at a dose of 70 mg/kg; assay type: functional; conditions: route oral
In short: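 Mice fasted overnight, then dosed orally with compound (weighed as base) suspended in arabic gum, 10 mL/kg, with vehicle controls; 1 h pretreatment for screening tests, 1 or 5 h for others. Groups of five; locomotor activity counted 10 min in photocell activity cage, at least two groups per dose. ED50 = dose giving 50% inhibition versus controls, by probit analysis.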

[5] = Lethal dose in mice (LD50) following i.p. dosing; assay type: toxicity, organism-based; conditions: mouse, in vivo, ip
In short: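 Acute toxicity tested in mice by the intraperitoneal route. LD50 is the dose killing 50% of treated mice, computed by Finney probit analysis; values are approximate.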

SMILES: CSc1ccc(-c2nc(O)oc2CCN2CCN(c3ccccc3)CC2)cc1
- inhibition in vivo at 70 mg/kg (Mus musculus [1]): 0%
- inhibition in vivo at 70 mg/kg (Rattus norvegicus [2]): 0%
- inhibition in vivo at 70 mg/kg (Rattus norvegicus [3]): 0%
- inhibition in vivo at 70 mg/kg (Mus musculus [4]): 47%
- LD50 [5]: 250 mg/kg
